Measured values from different studies.
Lines come from different studies, so protocols differ. pIC50: −log10 of the molar value. Converted amounts (≈) assume the structure as drawn.
Organism: Mycobacterium tuberculosis
Effect on: microbial growth

Structure (SMILES)	strain	measurement	value
N#Cc1cncc(Cn2c(=S)[nH]c3cc(CO)c(Cl)cc3c2=O)c1	H37RV	MIC90	2.7 µM
Cc1ccc(-c2cc(NCCc3ccc(C(F)(F)F)cc3)n3cnnc3n2)o1	H37RV	IC90	0.37 µM
NCC[C@H](O)C(=O)N[C@@H]1C[C@H](N)[C@@H](O[C@H]2O[C@H](CN)[C@@H](O)[C@H](O)[C@H]2O)[C@H](O)[C@H]1O[C@H]1O[C@H](CO)[C@@H](O)[C@H](N)[C@H]1O	H37RV	MIC90	3.3 µg/mL
Cc1ccc(CCNc2cc(-c3ccccn3)nc3nncn23)cc1	H37RV	MIC	0.26 µM (≈ 0.0859 µg/mL)
CO[C@H]1/C=C/O[C@@]2(C)Oc3c(C)c(O)c4c(O)c(c(/C=N/N5CCN(C)CC5)c(O)c4c3C2=O)NC(=O)/C(C)=C\C=C\[C@H](C)[C@H](O)[C@@H](C)[C@@H](O)[C@@H](C)[C@H](OC(C)=O)[C@@H]1C		MIC50	0.01 µg/mL (≈ 0.0122 µM)
COc1ccc(-c2cc(C(F)(F)F)c3c(N)c(C(=O)NCCSC)sc3n2)cc1	H37RV	pIC50	4.38
CC(c1cccnc1)n1c(=S)[nH]c2ccc(Cl)cc2c1=O (centres unmarked)	H37RV	MIC90	66.2 µM
CCc1ccc(CCNc2cc(-c3ccccn3)nc3nnc(C4CC4)n23)cc1	H37RV	MIC	50 µM (≈ 19.2 µg/mL)
O=c1c2cc(Cl)c(CO)cc2[nH]c(=S)n1Cc1cccnc1	H37RV	MIC90	3.6 µM
COc1ccc(-c2cc(C(F)(F)F)c3c(N)c(C(=O)NC45CC6CC(CC(O)(C6)C4)C5)sc3n2)cc1	H37RV	pIC50	< 4.00
c1ccc(-c2cc(Nc3ccc(N4CCOCC4)cc3)n3cnnc3n2)nc1	H37RV	MIC	> 100 µM
NC(=O)c1cncc(Cn2c(=S)[nH]c3cc(CO)c(Cl)cc3c2=O)c1	H37RV	MIC90	17.2 µM
COc1ccc(-c2cc(C(F)(F)F)c3c(N)c(C(=O)N4CC5(CCOC5)C4)sc3n2)cc1	H37RV	pIC50	4.62
O=C(O)c1cc2[nH]c(=S)n(Cc3cccnc3)c(=O)c2cc1Cl	H37RV	MIC90	> 100 µM
COc1ccc(-c2cc(C(F)(F)F)c3c(N)c(C(=O)NCCc4ccccc4)sc3n2)cc1	H37RV	pIC50	< 4.00
N#Cc1cc2[nH]c(=S)n(Cc3cccnc3)c(=O)c2cc1Cl	H37RV	MIC90	> 100 µM
Cc1ccc(CCNc2cc(-c3ccc(Cl)s3)nc3nncn23)cc1	H37RV	MIC	4.8 µM (≈ 1.78 µg/mL)
COc1ccc(-c2cc(C(F)(F)F)c3c(N)c(C(=O)NC(C)C4CCCCC4)sc3n2)cc1 (centres unmarked)	H37RV	pIC50	6.03
O=C(Cc1ccccc1)Nc1cc(-c2ccccn2)nc2nncn12	H37RV	IC90	2 µM
COc1ccc(-c2cc(C(F)(F)F)c3cc(C(=O)NC(C)c4ccccc4)sc3n2)cc1 (centres unmarked)	H37RV	pIC50	5.60
